# Screens as filed in PubChem.
# Only some compounds are listed: those with a hit (about 2.9% of all), similar ones and a draw of the others.
# HTR1A agonist = activates the human 5-HT1a serotonin receptor; 65,000 compounds, 0.56% hits; activation, % at 10 µM; CHO 5-HT1a Ga15 NFAT-bla reporter, FRET ratio; 0% basal, 100% maximal reference agonist; P08908;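 active means activation above the screen-wide mean activation plus 3 SD, cut at about 19% in these data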;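 further: 0% = DMSO wells and 100% = 5-CT at EC100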
# 5HT1E antag = blocks the human 5-HT1E serotonin receptor | 65,000 compounds, 0.99% hits | inhibition, % at 6 µM | P28566 | CHO 5-HT1E Ga15 NFAT-bla reporter, FRET, antagonist | AID 571;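 active means inhibition above a set limit, the mean inhibition across every tested compound plus 3 SD, cut at about 29% in these data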;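 further: signal is the 460 over 535 nm emission ratio of beta-lactamase substrate; 0% = agonist plus DMSO wells and 100% = wells without agonist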
# Target sequence (P28566 whole entry, looked up): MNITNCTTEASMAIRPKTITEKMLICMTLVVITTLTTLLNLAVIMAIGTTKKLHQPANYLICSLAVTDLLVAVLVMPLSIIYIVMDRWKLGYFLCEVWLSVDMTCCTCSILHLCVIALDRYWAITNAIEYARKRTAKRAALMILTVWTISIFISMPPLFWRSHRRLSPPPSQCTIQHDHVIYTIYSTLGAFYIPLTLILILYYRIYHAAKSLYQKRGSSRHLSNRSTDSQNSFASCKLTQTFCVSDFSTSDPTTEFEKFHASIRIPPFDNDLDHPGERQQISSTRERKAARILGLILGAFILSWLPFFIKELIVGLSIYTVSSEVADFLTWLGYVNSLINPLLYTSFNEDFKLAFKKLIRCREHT
# 5-HT1A blocker = 5-HT1a (human) receptor antagonism | P08908 | CHO 5-HT1a Ga15 NFAT-bla reporter, antagonist mode | inhibition, % at 10 µM | 62,000 compounds, 0.68% hits | AID 612;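 active means inhibition above the mean of all tested compounds plus 3 SD, cut at about 43% in these data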;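 further: receptor stimulated by 5-CT agonist at 100 nM near EC80; beta-lactamase reporter measured by ratiometric fluorescence of a cleavable substrate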
# S1P3 agonist = agonists of human S1P3 receptor; S1P3 NFAT-BLA reporter cells, agonism, FRET ratio; relative to 1 µM S1P, basal subtracted; AID 373; Q99500; 60,000 compounds, 0.1% hits; activation, % at 4.5 µM;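 active means activation above the screen-wide mean plus 3 SD, cut at about 4.5% in these data, passing the limit was not always enough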
#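 Material: Human S1P3 NFAT-BLA reporter CHO cells | Incubation: Overnight plating, 4 h compound 37 °C, 2 h substrate RT | Signal: FRET β-lactamase substrate fluorescence, excitation 405 nm, 460/535 nm emission ratio, background-subtracted | Compound: 4.5 µM final, single dose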
# HTR1E agonist = activates the human 5-HT1E serotonin receptor. P28566. 65,000 compounds, 0.69% hits. CHO 5-HT1E Ga15 NFAT-bla reporter, FRET; 0% DMSO wells, 100% control agonist wells. activation, % at 6 µM;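 active means activation above a set limit, the screen-wide mean activation plus 3 SD, cut at about 8.5% in these data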;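 further: 100% = positive control agonist at 1 µM giving full maximal response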
# S1P1 ag-PAM = S1P1 (human) agonism or agonism potentiation; P21453; 56,000 compounds, 0.57% hits; AID 449; activation, % at 9.5 µM; S1P1 CRE-bla cells, forskolin, beta-lactamase FRET, potentiator mode; S1P1 agonist co-added at EC20, 2 nM; 100% = saturating reference agonist, 0% = basal;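 active means activation above a cutoff set at the mean activation of all tested compounds plus 3 SD, cut at about 54% in these data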;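 further: forskolin at 4 µM as EC80 and the EC20 agonist is SEW2871; 100% = SEW2871 at its EC100 plus forskolin at EC80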
# An asterisk follows results filed as active; . = not tested or not shown.
SMILES,HTR1A agonist,5HT1E antag,5-HT1A blocker,S1P3 agonist,HTR1E agonist,S1P1 ag-PAM
CCOC(=O)c1sc2c(c1C)C(c1cccs1)C1=C(CCCC1=O)N2 (stereo not drawn),22*,6,-4,1,6,-94
O=C(Cn1cccc1C(=O)c1ccccc1)NCc1cccs1,-2,4,6,-1,29*,1
O=C(Nc1nnc(CC(=O)N2CCCC2)s1)c1cnccn1,0,1,-16,.,-1,.
O=C(O)CCCC(=O)Nc1nc(-c2ccccc2)cs1,-4,-12,6,0,26*,-23
CC(=O)OC(C(=O)NC1CCCCC1)c1ccc(C#N)cc1 (stereo not drawn),-3,9,2,0,-1,-15
CCOC(=O)CSc1nc2c(sc(=S)n2Cc2ccco2)c(=O)n1-c1ccccc1,0,9,55*,.,-2,.
O=C(c1ccco1)N1CCN(C(=O)C2CCN(S(=O)(=O)Cc3ccccc3)CC2)CC1,-2,2,-1,1,-1,-9
COC(=O)c1cc(OC)c(OC)cc1NC(=O)c1c(-c2ccccc2Cl)noc1C,1,28,36,-2,-1,-29
Cc1nn(-c2ccccc2)c(C)c1NS(=O)(=O)c1ccccc1,-1,36*,10,0,-1,-22
Cc1cc(C)c(NC(=O)c2cc3c(nc4sccn43)s2)c(C)c1,0,29*,23,1,0,0
Cc1c(-c2ccccc2)nc(N)c(C#N)c1-c1ccco1,17,31*,-2,0,0,-81
COc1cc(OC)cc(C(=O)N2c3ccc(F)cc3CCC2C)c1 (stereo not drawn),1,-6,2,1,26*,2
CCN(CC)S(=O)(=O)c1ccc(NC(=O)COc2c(OC)cccc2OC)cc1,-1,13,-16,0,0,-32
CCCC(=O)Nc1ccc(-c2nc3cc(C)ccc3o2)cc1,0,-6,7,-1,0,70*
CCCC(=O)Nc1ccc2oc(-c3ccncc3)nc2c1,1,2,-2,-1,0,-13
CCOC(=O)c1sc2nc(NC(=O)C3CCCCC3)sc2c1C,-4,-8,-12,-2,-1,74*
CCOc1ccc(C(=O)Nc2cc(=O)n(C)c(=O)n2C)cc1,-3,-10,-5,-1,1,-23
Cc1ccc(Oc2ccc(S(=O)(=O)N3CCOCC3)cc2C(N)=O)c(-n2nc3ccccc3n2)c1,2,39*,18,-1,0,0
Cc1ccccc1OCCCCc1c(C)n[nH]c1C,-3,9,15,-2,0,131*
Cc1cccc(C)c1OCC(O)CN (stereo not drawn),-4,3,-3,0,24*,7
COc1ccc(-c2nc(C#N)c(NCc3ccc(F)cc3)o2)cc1OC,0,30*,3,0,1,-17
COc1ccc(NC(=O)C2CCN(Cc3cnn(-c4ccccc4)c3-n3cccc3)CC2)cc1OC,-2,1,13,.,0,.
COc1ccccc1N1CCN(C(=O)CSc2nc(C)c(Cc3ccccc3)c(=O)[nH]2)CC1,2,-3,12,0,20*,-15
CSc1ncccc1C(=O)OCc1ccccc1,-2,-4,-11,0,-1,-23
Cc1ncc(CO)c2cc(C(N)=O)c(=Nc3ccccc3)oc12,-1,-2,2,-1,0,-12
